Results reported in ChEMBL document CHEMBL1126762, “Synthesis and anaerobic activity of novel 1-carba-1-dethiacephalosporins” (J Med Chem, 1993).
Values after ≈ are worked out from the molar mass of the structure shown.

Experiments:
[1] = test system: Bacteroides thetaiotaomicron; assay: Antibacterial activity against anaerobic Bacteroides thetaiotaomicron 1438; assay type: functional
Summary of the method: (§1)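 MIC by agar dilution following the NCCLS M11-A2 (2nd ed.) procedure for antimicrobial testing of anaerobic bacteria.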

[2] = test system: Klebsiella pneumoniae; assay: Antibacterial activity against aerobic Klebsiella pneumoniae X26; assay type: functional
Summary of the method: (§2)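 MIC by agar dilution following the NCCLS M7-A2 (2nd ed.) procedure for bacteria that grow aerobically.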

[3] = test system: Bacteroides fragilis; assay: Antibacterial activity against anaerobic Bacteroides fragilis 111; assay type: functional; summary of the method: as §1
[4] = test system: Clostridium perfringens; assay: Antibacterial activity against anaerobic Clostridium perfringens 81; assay type: functional
Summary of the method: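 Agar dilution MIC following NCCLS document M11-A2 (Vol. 10, no. 15), the method for antimicrobial testing of anaerobic bacteria; value reported as minimum inhibitory concentration.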

[5] = test system: Phocaeicola vulgatus; assay: Antibacterial activity against anaerobic Bacteroides vulgatus 1211; assay type: functional; summary of the method: as §1
[6] = test system: Peptostreptococcus anaerobius; assay: Antibacterial activity against anaerobic Peptostreptococcus anaerobius 1451; assay type: functional; summary of the method: as §1
[7] = test system: Streptococcus pneumoniae; assay: Antibacterial activity against aerobic Streptococcus pneumoniae PARK; assay type: functional; summary of the method: as §2
[8] = test system: Prevotella melaninogenica; assay: Antibacterial activity against anaerobic Bacteroides melaninogenicus 2736; assay type: functional; summary of the method: as §1
[9] = test system: Clostridioides difficile; assay: Antibacterial activity against anaerobic Clostridium difficile 2994 strain; assay type: functional; summary of the method: as §1
[10] = Antibacterial activity against anaerobic Fusobacterium symbiosum 1470; assay type: functional, fusobacterium symbosium; summary of the method: as §1
[11] = test system: Eikenella corrodens; assay: Antibacterial activity against anaerobic Bacteroides corrodens 1874; assay type: functional; summary of the method: as §1
[12] = test system: Haemophilus influenzae; assay: Antibacterial activity against aerobic Haemophilus influenzae RES 76; assay type: functional; summary of the method: as §2
[13] = test system: Staphylococcus epidermidis; assay: Antibacterial activity against aerobic Staphylococcus epidermidis 222; assay type: functional; summary of the method: as §2
[14] = test system: Escherichia coli; assay: Antibacterial activity against aerobic Escherichia coli EC14; assay type: functional; summary of the method: as §2
[15] = test system: Prevotella melaninogenica; assay: Antibacterial activity against anaerobic Bacteroides melaninogenicus 1856/28; assay type: functional; summary of the method: as §1
[16] = test system: Cutibacterium acnes; assay: Antibacterial activity against anaerobic Propionibacterium acnes 79; assay type: functional; summary of the method: as §1
[17] = test system: Staphylococcus aureus; assay: Antibacterial activity against aerobic Staphylococcus aureus X1.1 strain; assay type: functional; summary of the method: as §2
[18] = Antibacterial activity against anaerobic Eubacterium aerofaciens 1235; assay type: functional; conditions: Collinsella aerofaciens; summary of the method: as §1
[19] = Antibacterial activity against anaerobic Peptostreptococcus intermedius 1264; assay type: functional; summary of the method: as §1
[20] = test system: Clostridium septicum; assay: Antibacterial activity against anaerobic Clostridium septicum 1128; assay type: functional; summary of the method: as §1
[21] = test system: Bacteroides fragilis; assay: Antibacterial activity against anaerobic Bacteroides fragilis 1936B; assay type: functional; summary of the method: as §1
[22] = test system: Klebsiella aerogenes; assay: Antibacterial activity against aerobic Enterobacter aerogenes C32; assay type: functional; summary of the method: as §2
[23] = test system: Pseudomonas aeruginosa; assay: Antibacterial activity against aerobic Pseudomonas aeruginosa X239 strain; assay type: functional; summary of the method: as §2
[24] = Antibacterial activity against anaerobic Peptococcus asaccharolyticus 1302; assay type: functional; conditions: Peptoniphilus asaccharolyticus; summary of the method: as §1
[25] = test system: Anaerococcus prevotii; assay: Antibacterial activity against anaerobic Peptococcus prevoti 1281; assay type: functional; summary of the method: as §1
[26] = test system: Bacteroides fragilis; assay: Antibacterial activity against anaerobic Bacteroides fragilis 1877; assay type: functional; summary of the method: as §1
[27] = test system: Fusobacterium necrophorum; assay: Antibacterial activity against anaerobic Fusobacterium necrophorum 6054A; assay type: functional; summary of the method: as §1

SMILES	MIC [1]	MIC [2]	MIC [3]	MIC [4]	MIC [5]	MIC [6]	MIC [7]	MIC [8]	MIC [9]	MIC [10]	MIC [11]	MIC [12]	MIC [13]	MIC [14]	MIC [15]	MIC [16]	MIC [17]	MIC [18]	MIC [19]	MIC [20]	other results
CO/N=C(\C(=O)N[C@@H]1C(=O)N2C(C(=O)O)=C(Sc3ncc(C(F)(F)F)s3)CC[C@H]12)c1csc(N)n1	4 mg/L (≈ 7.29 µM)	0.03 mg/L (≈ 0.0547 µM)	128 mg/L (≈ 233 µM)	0.06 mg/L (≈ 0.109 µM)	8 mg/L (≈ 14.6 µM)	0.5 mg/L (≈ 0.911 µM)	0.008 mg/L (≈ 0.0146 µM)	32 mg/L (≈ 58.3 µM)	0.06 mg/L (≈ 0.109 µM)	2 mg/L (≈ 3.65 µM)	128 mg/L (≈ 233 µM)	0.06 mg/L (≈ 0.109 µM)	1 mg/L (≈ 1.82 µM)	0.25 mg/L (≈ 0.456 µM)	0.125 mg/L (≈ 0.228 µM)	0.008 mg/L (≈ 0.0146 µM)	0.25 mg/L (≈ 0.456 µM)	16 mg/L (≈ 29.2 µM)	0.015 mg/L (≈ 0.0273 µM)	0.5 mg/L (≈ 0.911 µM)	MIC [21]: 128 mg/L (≈ 233 µM); MIC [22]: 0.5 mg/L (≈ 0.911 µM); MIC [23]: 128 mg/L (≈ 233 µM); MIC [24]: 0.125 mg/L (≈ 0.228 µM); MIC [25]: 0.5 mg/L (≈ 0.911 µM); MIC [26]: 4 mg/L (≈ 7.29 µM); MIC [27]: 0.25 mg/L (≈ 0.456 µM)
CO/N=C(\C(=O)N[C@@H]1C(=O)N2C(C(=O)O)=C(Sc3ncc([N+](=O)[O-])s3)CC[C@H]12)c1csc(N)n1	≤ 0.5 mg/L	0.125 mg/L (≈ 0.238 µM)	8 mg/L (≈ 15.2 µM)	2 mg/L (≈ 3.81 µM)	2 mg/L (≈ 3.81 µM)	≤ 0.5 mg/L	0.008 mg/L (≈ 0.0152 µM)	4 mg/L (≈ 7.61 µM)	2 mg/L (≈ 3.81 µM)	1 mg/L (≈ 1.9 µM)	8 mg/L (≈ 15.2 µM)	0.06 mg/L (≈ 0.114 µM)	0.5 mg/L (≈ 0.951 µM)	0.5 mg/L (≈ 0.951 µM)	4 mg/L (≈ 7.61 µM)	≤ 0.5 mg/L	0.125 mg/L (≈ 0.238 µM)	8 mg/L (≈ 15.2 µM)	≤ 0.5 mg/L	≤ 0.5 mg/L	MIC [21]: 4 mg/L (≈ 7.61 µM); MIC [22]: 2 mg/L (≈ 3.81 µM); MIC [23]: > 128 mg/L; MIC [24]: ≤ 0.5 mg/L; MIC [25]: ≤ 0.5 mg/L; MIC [26]: 2 mg/L (≈ 3.81 µM); MIC [27]: ≤ 0.5 mg/L
CO/N=C(\C(=O)N[C@@H]1C(=O)N2C(C(=O)O)=C(Sc3ncc(S(C)(=O)=O)s3)CC[C@H]12)c1csc(N)n1	2 mg/L (≈ 3.58 µM)	0.03 mg/L (≈ 0.0537 µM)	> 128 mg/L	0.25 mg/L (≈ 0.448 µM)	16 mg/L (≈ 28.6 µM)	0.5 mg/L (≈ 0.895 µM)	0.008 mg/L (≈ 0.0143 µM)	32 mg/L (≈ 57.3 µM)	0.125 mg/L (≈ 0.224 µM)	8 mg/L (≈ 14.3 µM)	> 128 mg/L	0.015 mg/L (≈ 0.0269 µM)	1 mg/L (≈ 1.79 µM)	0.06 mg/L (≈ 0.107 µM)	0.125 mg/L (≈ 0.224 µM)	0.03 mg/L (≈ 0.0537 µM)	0.25 mg/L (≈ 0.448 µM)	32 mg/L (≈ 57.3 µM)	0.03 mg/L (≈ 0.0537 µM)	16 mg/L (≈ 28.6 µM)	MIC [21]: > 128 mg/L; MIC [22]: 0.25 mg/L (≈ 0.448 µM); MIC [23]: > 128 mg/L; MIC [24]: 0.25 mg/L (≈ 0.448 µM); MIC [25]: 0.25 mg/L (≈ 0.448 µM); MIC [26]: 32 mg/L (≈ 57.3 µM); MIC [27]: 0.008 mg/L (≈ 0.0143 µM)
